The species entered for assay [1] is Rattus norvegicus. The assay is described as follows: Selectivity ratio of Ki for alpha-1D adrenoreceptor in Sprague-Dawley rat thoracic aorta to Ki for alpha-1A adrenoreceptor in Sprague-Dawley rat prostatic vas deferens. It counts as tissue-based.
For assay [2], the target named is T1, Alpha-1A adrenergic receptor (Homo sapiens, UniProt P35348).
T1 sequence (P35348 whole entry): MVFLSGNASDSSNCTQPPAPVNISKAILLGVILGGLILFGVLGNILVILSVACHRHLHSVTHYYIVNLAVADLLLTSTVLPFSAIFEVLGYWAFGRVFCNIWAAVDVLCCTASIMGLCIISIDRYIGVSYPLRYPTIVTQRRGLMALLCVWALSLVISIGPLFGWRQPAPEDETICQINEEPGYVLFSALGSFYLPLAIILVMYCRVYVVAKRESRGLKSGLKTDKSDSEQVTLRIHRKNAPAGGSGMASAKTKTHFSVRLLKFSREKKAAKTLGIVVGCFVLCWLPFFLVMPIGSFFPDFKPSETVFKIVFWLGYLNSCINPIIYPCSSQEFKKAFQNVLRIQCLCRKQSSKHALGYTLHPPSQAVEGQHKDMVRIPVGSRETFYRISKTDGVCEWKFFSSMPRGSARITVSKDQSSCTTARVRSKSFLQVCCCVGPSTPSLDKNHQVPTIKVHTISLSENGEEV
The assay can be described thus: Displacement of [3H]prazosin from human alpha-1A adrenoreceptor expressed in CHO cells after 30 mins. The class given is cell-based. A digest of the protocol: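 Membranes from CHO cells expressing each α₁-AR subtype, incubated 30 min at 25 °C in 50 mM Tris HCl pH 7.7 with 10 μM pargyline and 0.1% ascorbic acid, plus 0.5 nM [³H]prazosin and varying test compound concentrations. Nonspecific binding was defined with 1 μM prazosin.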
A general note: Displacement assays read how much labelled ligand stays bound in the presence of the test substance.

Assay [3] concerns the target T2, Adrenergic receptor alpha-2 (Rattus norvegicus, UniProt P22086+P19328+P22909).
T2 sequence (P22086 whole entry): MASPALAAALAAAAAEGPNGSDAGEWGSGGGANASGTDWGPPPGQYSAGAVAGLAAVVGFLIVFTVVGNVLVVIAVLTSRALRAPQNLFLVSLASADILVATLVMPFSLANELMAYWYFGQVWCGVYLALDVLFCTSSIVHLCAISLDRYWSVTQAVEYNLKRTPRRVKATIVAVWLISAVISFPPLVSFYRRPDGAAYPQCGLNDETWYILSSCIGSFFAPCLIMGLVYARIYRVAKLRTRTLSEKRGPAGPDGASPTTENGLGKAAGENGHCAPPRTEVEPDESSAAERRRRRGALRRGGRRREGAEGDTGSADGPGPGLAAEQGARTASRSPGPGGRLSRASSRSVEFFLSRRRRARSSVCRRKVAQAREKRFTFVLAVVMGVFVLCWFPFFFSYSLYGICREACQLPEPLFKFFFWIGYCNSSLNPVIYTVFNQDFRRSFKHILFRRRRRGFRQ
T2 sequence (P19328 whole entry): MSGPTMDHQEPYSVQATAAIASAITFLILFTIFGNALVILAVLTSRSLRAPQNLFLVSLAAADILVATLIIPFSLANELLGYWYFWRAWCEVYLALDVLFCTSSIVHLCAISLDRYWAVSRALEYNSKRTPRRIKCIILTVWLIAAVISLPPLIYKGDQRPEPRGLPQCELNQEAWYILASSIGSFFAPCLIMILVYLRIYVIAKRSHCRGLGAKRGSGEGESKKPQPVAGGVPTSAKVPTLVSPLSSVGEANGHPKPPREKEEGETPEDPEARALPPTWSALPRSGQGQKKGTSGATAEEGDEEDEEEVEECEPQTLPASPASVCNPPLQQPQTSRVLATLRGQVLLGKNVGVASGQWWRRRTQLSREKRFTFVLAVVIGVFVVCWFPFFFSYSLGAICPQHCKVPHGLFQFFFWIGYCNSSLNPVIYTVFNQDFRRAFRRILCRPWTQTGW
T2 sequence (P22909 whole entry): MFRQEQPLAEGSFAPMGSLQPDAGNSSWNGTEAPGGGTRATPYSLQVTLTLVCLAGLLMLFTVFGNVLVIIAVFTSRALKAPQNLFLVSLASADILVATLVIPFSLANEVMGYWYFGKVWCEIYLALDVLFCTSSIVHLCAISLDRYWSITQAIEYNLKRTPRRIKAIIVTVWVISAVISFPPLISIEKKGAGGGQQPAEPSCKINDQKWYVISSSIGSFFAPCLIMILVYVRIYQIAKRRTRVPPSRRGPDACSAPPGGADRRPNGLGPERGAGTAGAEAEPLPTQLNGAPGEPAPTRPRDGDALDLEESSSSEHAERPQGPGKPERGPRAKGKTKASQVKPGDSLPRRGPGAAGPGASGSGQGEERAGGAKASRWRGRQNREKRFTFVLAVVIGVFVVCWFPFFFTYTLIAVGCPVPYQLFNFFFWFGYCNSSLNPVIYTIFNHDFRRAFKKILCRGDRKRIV
The assay can be described thus: Antagonist activity at alpha-2 adrenoreceptor in Sprague-Dawley rat prostatic vas deferens assessed as reversal of clonidine-inhibited twitch responses of field-stimulated prostatic portion of vas deferens after 30 mins by Schild plot analysis. It counts as tissue-based. A digest of the protocol: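 Prostatic vas deferens in bath with propranolol 1 μM and desipramine 0.01 μM throughout. A cumulative clonidine control curve was run, then a second curve after 30 min antagonist equilibration. pA₂ from Schild plot of log(DR−1) vs log[antagonist], at least three antagonist concentrations, 3−5 repeats each.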

For assay [4], the species on record is Rattus norvegicus. The assay is described as follows: Selectivity ratio of Ki for alpha-1D adrenoreceptor in Sprague-Dawley rat thoracic aorta to Ki for alpha-1B adrenoreceptor in Sprague-Dawley rat spleen. The class given is tissue-based.
For assay [5], the species on record is Rattus norvegicus. The assay is described as follows: Selectivity ratio of Ki for alpha-1D adrenoreceptor in Sprague-Dawley rat thoracic aorta to Ki for alpha-1A adrenoreceptor in Sprague-Dawley rat prostate. It counts as tissue-based.

From ChEMBL document CHEMBL2417545, “6-methoxy-7-benzofuranoxy and 6-methoxy-7-indolyloxy analogues of 2-[2-(2,6-Dimethoxyphenoxy)ethyl]aminomethyl-1,4-benzodioxane (WB4101):1 discovery of a potent and selective α1D-adrenoceptor antagonist” (J Med Chem, 2013) come the findings set out here.

By Ki is commonly meant the dissociation constant of the complex between target and ligand, obtained from inhibition or displacement. A lower Ki goes with tighter binding. By pA2 is commonly meant a measure of antagonist potency on a negative log scale. With `COc1ccc2ccoc2c1OCCNC[C@H]1COc2ccccc2O1.Cl`, the figures for the Ratio Ki in the assay listed under Rattus norvegicus [1] and in the assay listed under Rattus norvegicus [4] were 6 and 2, respectively. This compound also gave an inhibition constant (Ki) in assay [2] of 0.49 nM. Further, in assay [3], the pA2 is recorded as 6.55.

As to `COc1ccc2c(c1OCCNC[C@H]1COc3ccccc3O1)OCC2.Cl`, the Ratio Ki came out at 129 in the assay listed under Rattus norvegicus [1], 12 in the assay filed under Rattus norvegicus [4] and 50 in the assay filed under Rattus norvegicus [5]. Moreover, in assay [2], the inhibitory constant (Ki) was 2 nM. Besides, the pA2 in assay [3] worked out at 6.63.

`COc1ccc2c(c1OCCNC[C@H]1COc3ccccc3O1)NCC2.Cl.Cl` showed an inhibition constant Ki in assay [2] of 3.8 nM. Further, the pA2 in assay [3] is recorded as 6.05.

In assay [2], `COc1ccc2cc[nH]c2c1OCCNC[C@H]1COc2ccccc2O1` gave a Ki of 178 nM. The pA2 in assay [3] turned out to be 6.09.
